Laboratory results taken from ChEMBL document CHEMBL1909532, “Comparative evaluation of two structurally related flavonoids, isoliquiritigenin and liquiritigenin, for their oral infection therapeutic potential” (J Nat Prod, 2011).
≈ marks a conversion by molar mass, not a printed value. One block for each compound: values may come before it. Calls of active or inactive are those of the source. The rule behind the calls is not given here.

How the values were obtained:
[1] = biological target: T1, Collagenase (Porphyromonas gingivalis) (UniProt P33437); experiment: Inhibition of Porphyromonas gingivalis ATCC 33277 collagenase assessed at 100 ug/ml after 4 hrs by fluorimetric analysis relative to control
T1 sequence (whole entry): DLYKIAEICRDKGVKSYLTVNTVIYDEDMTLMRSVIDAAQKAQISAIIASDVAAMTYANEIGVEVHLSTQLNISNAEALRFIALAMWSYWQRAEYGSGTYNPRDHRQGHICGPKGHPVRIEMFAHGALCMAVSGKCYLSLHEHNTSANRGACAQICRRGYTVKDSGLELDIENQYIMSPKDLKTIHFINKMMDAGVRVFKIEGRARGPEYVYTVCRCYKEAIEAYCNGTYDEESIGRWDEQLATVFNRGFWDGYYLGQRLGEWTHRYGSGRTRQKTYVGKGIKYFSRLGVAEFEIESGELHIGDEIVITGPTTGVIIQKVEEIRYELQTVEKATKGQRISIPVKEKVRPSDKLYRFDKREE
In short: (§1)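 Two-day P. gingivalis ATCC 33277 culture supernatant incubated with fluorescein-conjugated DQ type I collagen (stock 100 μg/mL) in TCNB buffer, compound final 0, 5, 25 or 100 μg/mL. Incubated 4 h in the dark at room temperature, then fluorescence read. Triplicates, mean ± SD.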

[2] = biological target: Matrix metalloproteinase-9 (Homo sapiens) (UniProt P14780); experiment: Inhibition of human MMP9 assessed as remaining activity at 5 ug/ml after 4 hrs by fluorimetric analysis relative to control
In short: (§2)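 Active human recombinant MMP-9 (final 100 ng/mL) in TCNB buffer (50 mM Tris-HCl, 10 mM CaCl2, 150 mM NaCl, 0.05% Brij35, pH 7.5) with fluorescein-conjugated DQ gelatin (stock 1 mg/mL); compound final 0, 5, 25 or 100 μg/mL. Incubated 4 h at 37 °C in the dark; fluorescence at ex 490/em 520 nm.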

[3] = biological target: Matrix metalloproteinase-9 (Homo sapiens) (UniProt P14780); experiment: Inhibition of human MMP9 assessed as remaining activity at 25 ug/ml after 4 hrs by fluorimetric analysis relative to control; in short: as §2
[4] = biological target: Matrix metalloproteinase-9 (Homo sapiens) (UniProt P14780); experiment: Inhibition of human MMP9 assessed as remaining activity at 100 ug/ml after 4 hrs by fluorimetric analysis relative to control; in short: as §2
U-937 [5] = experiment: Antiinflammatory activity in human U937 cells assessed as inhibition of LPS-induced TNFalpha secretion at 5 ug/ml after 24 hrs by ELISA relative to control; format: functional; settings: U-937, 24 h
In short: (§3)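 U937 monocytes differentiated with 10 ng/mL PMA for 48 h, then placed in RPMI-1% FBS. Pretreated 2 h with compound (0, 0.2, 1, 5 μg/mL), then stimulated with A. actinomycetemcomitans ATCC 29522 LPS (1 μg/mL) for 24 h. Cytokines and MMP-9 in supernatants measured by ELISA at 450 nm. Triplicates, two experiments, mean ± SD.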

U-937 [6] = experiment: Antiinflammatory activity in human U937 cells assessed as inhibition of LPS-induced CCL5 secretion at 5 ug/ml after 24 hrs by ELISA relative to control; format: functional; in short: as §3
U-937 [7] = experiment: Antiinflammatory activity in human U937 cells assessed as inhibition of LPS-induced of IL6 secretion at 5 ug/ml after 24 hrs by ELISA relative to control; format: functional; in short: as §3
U-937 [8] = experiment: Antiinflammatory activity in human U937 cells assessed as inhibition of LPS-induced IL1-beta secretion at 5 ug/ml after 24 hrs by ELISA relative to control; format: functional; in short: as §3
U-937 [9] = experiment: Antiinflammatory activity in human U937 cells assessed as inhibition of LPS-induced IL8 secretion at 5 ug/ml after 24 hrs by ELISA relative to control; format: functional; settings: U-937, 24 h; in short: as §3
U-937 [10] = experiment: Antiinflammatory activity in human U937 cells assessed as inhibition of LPS-induced IL8 secretion after 24 hrs by ELISA; format: functional, cell-based; in short: as §3
U-937 [11] = experiment: Antiinflammatory activity in human U937 cells assessed as inhibition of LPS-induced TNFalpha secretion after 24 hrs by ELISA; format: functional, cell-based; in short: as §3
U-937 [12] = experiment: Antiinflammatory activity in human U937 cells assessed as inhibition of LPS-induced CCL5 secretion after 24 hrs by ELISA; format: functional, cell-based; in short: as §3
U-937 [13] = experiment: Antiinflammatory activity in human U937 cells assessed as inhibition of LPS-induced IL6 secretion after 24 hrs by ELISA; format: functional, cell-based; in short: as §3
U-937 [14] = experiment: Antiinflammatory activity in human U937 cells assessed as inhibition of LPS-induced IL1-beta secretion after 24 hrs by ELISA; format: functional, cell-based; in short: as §3
U-937 [15] = experiment: Antiinflammatory activity in human U937 cells assessed as inhibition of LPS-induced IL6 secretion at 0.2 ug/ml after 24 hrs by ELISA relative to control; format: functional, cell-based; in short: as §3
U-937 [16] = experiment: Antiinflammatory activity in human U937 cells assessed as inhibition of LPS-induced IL1-beta secretion at 0.2 ug/ml after 24 hrs by ELISA relative to control; format: functional, cell-based; in short: as §3
U-937 [17] = experiment: Cytotoxicity against human U937 cells assessed as loss of cell viability by MTT assay; format: cell-based
In short: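 PMA-differentiated U937 macrophages exposed to LPS or compound (up to 5 μg/mL) under the 24 h stimulation protocol; viability checked by MTT assay.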

U-937 [18] = experiment: Antiinflammatory activity in human U937 cells assessed as inhibition of LPS-induced MMP9 secretion at 5 ug/ml after 24 hrs by ELISA relative to control; format: functional; settings: U-937, 24 h; in short: as §3
[19] = biological target: Transcription factor p65 (Homo sapiens) (UniProt Q04206); experiment: Inhibition of LPS-induced NF-kappaB p65 activation in human U937 cells at 5 ug/ml after 1 hr relative to control; format: cell-based; settings: U-937
In short: (§4)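 PMA-differentiated U937 macrophages pretreated with compound (5 μg/mL) for 1 h, then given LPS (1 μg/mL) for 1 h at 37 °C. Whole-cell extracts adjusted to 1 mg/mL protein. NF-κB p65 and AP-1 activation measured by TransAM kits; controls had no pretreatment.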

[20] = biological target: Transcription factor Jun (Homo sapiens) (UniProt P05412); experiment: Inhibition of LPS-induced AP-1 activation in human U937 cells at 5 ug/ml after 1 hr relative to control; format: cell-based; settings: U-937; in short: as §4
Fusobacterium nucleatum [21] = experiment: Antibacterial activity against Fusobacterium nucleatum ATCC 25586 by microdilution technique; format: functional, organism-based
In short: (§5)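 Broth microdilution against each strain; MIC read as lowest concentration with no growth. Growth also expressed as percent of compound-free control (set to 100%). Triplicate assays, two independent experiments, mean ± SD; Student's t test, p < 0.01.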

Prevotella intermedia [22] = experiment: Antibacterial activity against Prevotella intermedia ATCC 25611 by microdilution technique in presence of 1% fetal bovine serum; format: functional, organism-based
In short: (§6)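 Broth microdilution growth assay, repeated in medium supplemented with 1% fetal bovine serum or with 10% unstimulated whole saliva.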

Porphyromonas gingivalis [23] = experiment: Antibacterial activity against Porphyromonas gingivalis ATCC 33277 by microdilution technique in presence of 1% fetal bovine serum; format: functional, organism-based; in short: as §6
Fusobacterium nucleatum [24] = experiment: Antibacterial activity against Fusobacterium nucleatum ATCC 25586 by microdilution technique in presence of 1% fetal bovine serum; format: functional, organism-based; in short: as §6
Prevotella intermedia [25] = experiment: Antibacterial activity against Prevotella intermedia ATCC 25611 by microdilution technique in presence of 10% unstimulated whole salive; format: functional, organism-based; in short: as §6
Porphyromonas gingivalis [26] = experiment: Antibacterial activity against Porphyromonas gingivalis ATCC 33277 by microdilution technique in presence of 10% unstimulated whole salive; format: functional, organism-based; in short: as §6
Fusobacterium nucleatum [27] = experiment: Antibacterial activity against Fusobacterium nucleatum ATCC 25586 by microdilution technique in presence of 10% unstimulated whole salive; format: functional, organism-based; in short: as §6
Prevotella intermedia [28] = experiment: Antibacterial activity against Prevotella intermedia ATCC 25611 assessed as growth inhibition at 5 ug/ml by microdilution technique relative to untreated control; format: functional; settings: read-out: GI; in short: as §5
Prevotella intermedia [29] = experiment: Antibacterial activity against Prevotella intermedia ATCC 25611 by microdilution technique; format: functional; in short: as §5
Prevotella intermedia [30] = experiment: Bactericidal activity against Prevotella intermedia ATCC 25611 at 20 ug/ml by microdilution technique; format: functional, organism-based
In short: (§7)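 MBC: aliquots from wells without visible growth spread on agar plates and incubated five days under appropriate conditions; MBC is the lowest concentration giving no colonies.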

Porphyromonas gingivalis [31] = experiment: Antibacterial activity against Porphyromonas gingivalis ATCC 33277 by microdilution technique; format: functional; in short: as §5
Porphyromonas gingivalis [32] = experiment: Bactericidal activity against Porphyromonas gingivalis ATCC 33277 at 40 ug/ml by microdilution technique; format: functional, organism-based; in short: as §7
Fusobacterium nucleatum [33] = experiment: Antibacterial activity against Fusobacterium nucleatum ATCC 25586 at 40 ug/ml assessed as growth inhibition by microdilution technique relative to untreated control; format: functional; settings: read-out: GI; in short: as §5
[34] = biological target: T1, Collagenase (Porphyromonas gingivalis); experiment: Inhibition of Porphyromonas gingivalis ATCC 33277 collagenase assessed as remaining activity at 5 ug/ml after 4 hrs by fluorimetric analysis relative to control; in short: as §1
[35] = biological target: T1, Collagenase (Porphyromonas gingivalis); experiment: Inhibition of Porphyromonas gingivalis ATCC 33277 collagenase assessed as remaining activity at 25 ug/ml after 4 hrs by fluorimetric analysis relative to control; in short: as §1
[36] = biological target: T1, Collagenase (Porphyromonas gingivalis); experiment: Inhibition of Porphyromonas gingivalis ATCC 33277 collagenase assessed as remaining activity at 100 ug/ml after 4 hrs by fluorimetric analysis relative to control; in short: as §1
Prevotella intermedia [37] = experiment: Antibacterial activity against Prevotella intermedia ATCC 25611 at 40 ug/ml assessed as growth inhibition by microdilution technique relative to untreated control; format: functional; settings: read-out: GI; in short: as §5

Chain of Matrix metalloproteinase-9 (Homo sapiens) (P14780 whole entry): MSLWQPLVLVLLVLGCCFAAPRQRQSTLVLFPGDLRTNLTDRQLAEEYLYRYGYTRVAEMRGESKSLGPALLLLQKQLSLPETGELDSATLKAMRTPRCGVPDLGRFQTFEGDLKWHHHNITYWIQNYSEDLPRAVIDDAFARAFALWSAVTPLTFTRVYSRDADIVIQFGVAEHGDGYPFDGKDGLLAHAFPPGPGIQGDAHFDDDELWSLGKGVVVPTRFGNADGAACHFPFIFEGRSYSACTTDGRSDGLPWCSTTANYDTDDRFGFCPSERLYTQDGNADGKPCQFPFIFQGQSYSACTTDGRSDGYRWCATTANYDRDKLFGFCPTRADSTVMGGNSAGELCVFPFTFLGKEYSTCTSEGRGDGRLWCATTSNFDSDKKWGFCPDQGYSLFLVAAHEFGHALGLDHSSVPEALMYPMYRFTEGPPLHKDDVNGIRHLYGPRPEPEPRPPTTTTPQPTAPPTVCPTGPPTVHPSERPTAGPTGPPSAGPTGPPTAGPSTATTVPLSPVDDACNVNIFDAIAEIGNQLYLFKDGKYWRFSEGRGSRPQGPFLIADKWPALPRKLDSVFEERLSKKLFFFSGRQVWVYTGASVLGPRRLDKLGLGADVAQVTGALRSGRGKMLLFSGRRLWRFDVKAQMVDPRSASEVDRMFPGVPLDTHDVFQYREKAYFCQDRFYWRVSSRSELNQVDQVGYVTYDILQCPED
Chain of Transcription factor p65 (Homo sapiens) (Q04206 whole entry): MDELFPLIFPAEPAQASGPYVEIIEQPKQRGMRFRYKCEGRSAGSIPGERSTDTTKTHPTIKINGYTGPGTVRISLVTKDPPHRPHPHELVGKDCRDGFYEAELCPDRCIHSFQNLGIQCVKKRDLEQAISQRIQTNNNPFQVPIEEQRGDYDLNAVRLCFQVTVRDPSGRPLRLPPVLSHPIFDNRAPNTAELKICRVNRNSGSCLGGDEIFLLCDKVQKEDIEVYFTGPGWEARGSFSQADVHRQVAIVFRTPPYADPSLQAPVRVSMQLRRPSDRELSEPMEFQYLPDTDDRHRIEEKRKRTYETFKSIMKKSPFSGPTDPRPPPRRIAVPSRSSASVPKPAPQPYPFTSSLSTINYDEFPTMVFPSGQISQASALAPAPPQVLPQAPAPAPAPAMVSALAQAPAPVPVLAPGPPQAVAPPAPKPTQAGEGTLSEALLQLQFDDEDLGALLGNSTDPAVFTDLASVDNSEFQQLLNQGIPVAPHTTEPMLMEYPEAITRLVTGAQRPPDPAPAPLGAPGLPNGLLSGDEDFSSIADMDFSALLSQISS
Chain of Transcription factor Jun (Homo sapiens) (P05412 whole entry): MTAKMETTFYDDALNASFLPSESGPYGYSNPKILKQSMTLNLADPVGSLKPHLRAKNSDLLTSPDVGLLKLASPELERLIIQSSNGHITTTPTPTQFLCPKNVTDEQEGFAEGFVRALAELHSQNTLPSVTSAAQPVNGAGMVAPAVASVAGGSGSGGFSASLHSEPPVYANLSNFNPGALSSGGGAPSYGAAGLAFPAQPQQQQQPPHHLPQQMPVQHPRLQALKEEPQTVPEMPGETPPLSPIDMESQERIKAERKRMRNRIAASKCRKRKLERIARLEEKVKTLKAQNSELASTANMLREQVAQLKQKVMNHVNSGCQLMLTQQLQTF

- inhibition [1]: 52%
- Activity [2]: 97%
- Activity [3]: 91%
- Activity [4]: 67%
- inhibition [19]: Active
- inhibition [20]: Active
- MIC (Prevotella intermedia [29]): 10 µg/mL (≈ 39 µM)
- MIC (Porphyromonas gingivalis [31]): 40 µg/mL (≈ 156 µM)
- Activity [34]: 82%
- Activity [35]: 78%
- Activity [36]: 48%
Compound: O=C(/C=C/c1ccc(O)cc1)c1ccc(O)cc1O [ISOLIQUIRITIGENIN]
- inhibition at 5 µg/mL (U-937 [5]): 87%
- inhibition (U-937 [6]): Active
- inhibition (U-937 [7]): Active
- inhibition (U-937 [8]): Active
- inhibition at 5 µg/mL (U-937 [9]): 34%
- inhibition (U-937 [10]): Dose-dependent effect
- inhibition (U-937 [11]): Dose-dependent effect
- inhibition (U-937 [12]): Dose-dependent effect
- inhibition (U-937 [13]): Dose-dependent effect
- inhibition (U-937 [14]): Dose-dependent effect
- inhibition (U-937 [15]): Active
- inhibition (U-937 [16]): Active
- Activity (U-937 [17]): Non-toxic
- inhibition at 5 µg/mL (U-937 [18]): 89%
- Activity (Fusobacterium nucleatum [21]): Dose-dependent effect
- Activity (Prevotella intermedia [22]): Active
- Activity (Porphyromonas gingivalis [23]): Active
- Activity (Fusobacterium nucleatum [24]): Active
- Activity (Prevotella intermedia [25]): Active
- Activity (Porphyromonas gingivalis [26]): Active
- Activity (Fusobacterium nucleatum [27]): Active
- inhibition of growth at 5 µg/mL (Prevotella intermedia [28]): 58%
- Activity (Prevotella intermedia [29]): Dose-dependent effect
- inhibition (Prevotella intermedia [30]): Active
- Activity (Porphyromonas gingivalis [31]): Dose-dependent effect
- inhibition (Porphyromonas gingivalis [32]): inactive
- inhibition of growth at 40 µg/mL (Fusobacterium nucleatum [33]): 70%

- inhibition [1]: 21%
- Activity [2]: 95%
- Activity [3]: 95%
- Activity [4]: 87%
- inhibition [19]: 39%
- inhibition [20]: 20%
- Activity [34]: 83%
- Activity [35]: 82%
- Activity [36]: 79%
Compound: O=C1C[C@@H](c2ccc(O)cc2)Oc2cc(O)ccc21 [LIQUIRTIGENIN]
- inhibition at 5 µg/mL (U-937 [5]): 17%
- inhibition at 5 µg/mL (U-937 [6]; U-937, 24 h): 24%
- inhibition at 5 µg/mL (U-937 [7]; U-937, 24 h): 23%
- inhibition at 5 µg/mL (U-937 [8]; U-937, 24 h): 34%
- inhibition at 5 µg/mL (U-937 [9]): 11%
- Activity (U-937 [17]): Non-toxic
- inhibition at 5 µg/mL (U-937 [18]): 24%
- Activity (Prevotella intermedia [22]): Active
- Activity (Prevotella intermedia [25]): Active
- inhibition of growth at 40 µg/mL (Prevotella intermedia [37]): 85%
